Test results: PubChem BioAssay
Results filed as inconclusive are left out.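 The calls were made as follows, unless noted: active = viability increase at or above a cutoff of the median across tested compounds plus 3 SD (cut at about 8.5% in these data, passing the limit was not always enough); inconclusive = some gains above the cutoff, reason not given; inactive = the rest.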

Assays:
[1] = S. cerevisiae growth inhibition in permissive medium (OD615), pilot counter-assay for S. cerevisiae lifespan shortening project, permissive growth control (AID 705;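 active = growth inhibition above 25% in both replicates, a cutoff set 3 SD above the mean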); conditions: OD615, 24 h, at 10 µM, hits give high values
In short: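 System – S. cerevisiae with engineered DeaD lifespan system · Buffer or medium – SC raffinose/galactose permissive medium · Schedule – cells pre-grown 4 h, then 24 h compound exposure, 30 °C humidified · Technique – culture turbidity as optical density at 615 nm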

[2] = S. cerevisiae growth inhibition in restrictive medium, OD615, pilot screen, restrictive growth control, yeast lifespan reduction project (AID 706;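 active = growth inhibition above a set limit, 3 SD over mean compound inhibition, in both replicates, cut at about 43% in these data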;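 also: modified DeaD lifespan yeast strain shifted to restrictive glucose medium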); conditions: OD615, 48 h, at 10 µM, hits give high values
In short: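 Material: engineered S. cerevisiae DeaD strain / Medium: glucose-based CSMM-D restrictive medium / Compound: single dose of 10 µM compound final, 0.25% DMSO / Timing: 4 h pre-incubation, 48 h exposure at 30 °C / Technique: OD615 absorbance reading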

[3] = doxorubicin toxicity protection in MRP-1 cells – H69AR cells, CellTiter-Glo, duplicate, MRP-1 activator project, pilot screen (AID 807); conditions: H69AR viability with doxorubicin, CellTiter-Glo luminescence; at 10 µM; hits give high values;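 also: compound pretreatment 18-22 h then 72 h combined with doxorubicin; 0% = doxorubicin alone and 100% = vehicle without doxorubicin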
[4] = viability of HCT116 without oncogenic beta-catenin – human colon tumor cells, pilot screen (AID 823;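 active = cell viability at or below a set limit in both duplicate runs, the limit being the all-compound median minus 4 SD, cut at about 23% in these data, passing the limit was not always enough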;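 also: 0% = wells killed by 20 µM Hyamine and 100% = untreated DMSO cell wells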); conditions: HCT116 beta-catenin knockout viability, CellTiter-Glo, 60 h; at 10 µM; hits give low values
[5] = viability of PTEN-null HCT116 cells – cell-based, HCT116 clonal line, CellTiter-Glo, pilot screen (AID 824;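 active = viability at or below 27.92% in each of two runs, the all-compound median minus 4 SD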;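 also: 0% = 20 µM Hyamine control and 100% = vehicle cell control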); conditions: HCT116 PTEN-deleted viability, 60 h, at 10 µM, hits give low values
[6] = RAM pathway blockade in budding yeast – dse1pr::URA3 reporter, 5-FOA selection, pilot screen (AID 869;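 active = inhibition over a set limit, the all-compound mean plus 3 SD, in both replicate runs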;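 also: 0% = DMSO wells with no growth and 100% = 10 µM 1-NA-PP1 with full growth; RAM network block rescues cells from 5-FOA so hits raise OD615 growth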); conditions: S. cerevisiae dse1pr::URA3 5-FOA growth, OD615, 2 d; at 10 µM; hits give high values; strain carries analog-sensitive mutant Cbk1 kinase
[7] = RAM signaling pathway blockade in yeast – S. cerevisiae, Pdr1DBD-CYC8 efflux-inhibited sensitized strain, primary screen (AID 1298;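 active = RAM network inhibition above 8.4% in each of two replicates, 3 SD over the compound average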;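 also: 0% = DMSO untreated cells without growth and 100% = 10 µM 1-NA-PP1 full growth; higher means more yeast growth rescued from 5-FOA killing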); conditions: S. cerevisiae cbk1-as DSE1-URA3 strain, 5-FOA growth OD615, 2 d; at 50 µM; hits give high values

Cc1ccccc1N1C(=O)C(Cl)=C(N2CCN(c3ccccc3)CC2)C1=O
inactive: growth inhibition [1] -5.42% | growth inhibition [2] -12.1% | viability increase [3] -2.29% | viability [4] 101% | viability [5] 109% | inhibition [6] 0.515% | RAM network inhibition [7] 1.87%

CCn1cc(C2N3CC4(C)CN2CC(C)(C3)C4=O)c2ccccc21 (centres undefined)
inactive: growth inhibition [1] -13.9% | growth inhibition [2] -16.4% | viability increase [3] -0.78% | viability [4] 97.3% | viability [5] 100% | inhibition [6] 1.94% | RAM network inhibition [7] 0.48%

CC(=O)Nc1ccc(C2Nc3ccccc3C(=O)N2C2CCCCC2)cc1 (centres undefined)
inactive: growth inhibition [1] -5.95% | growth inhibition [2] -9.11% | viability increase [3] -1.42% | viability [4] 94.9% | viability [5] 93.6% | inhibition [6] 2.73% | RAM network inhibition [7] -0.56%

Cc1oc(-c2ccccc2F)nc1CS(=O)CC(=O)NCc1cccs1 (centres undefined)
inactive: growth inhibition [1] -2.83% | growth inhibition [2] 26% | viability increase [3] -2.27% | viability [4] 99.7% | viability [5] 93.4% | inhibition [6] 1.64% | RAM network inhibition [7] 8.65%

Cc1ccc(F)cc1NC(=O)c1c(-c2ccccc2)noc1C
inactive: growth inhibition [1] -10.2% | growth inhibition [2] -26.1% | viability increase [3] -2.01% | viability [4] 78.8% | viability [5] 72.9% | inhibition [6] 0.015% | RAM network inhibition [7] 2.22%

CC1(C)CC(=O)C=C(NCCN2CCN(C(=O)Nc3ccc(Cl)cc3)CC2)C1
inactive: growth inhibition [1] -1.03% | growth inhibition [2] 5.34% | viability increase [3] 1.25% | viability [4] 99.2% | viability [5] 101% | inhibition [6] 1.35% | RAM network inhibition [7] 4.07%

Cc1ccc2c(c1)NCC(C(=O)NCc1ccccc1)O2 (centres undefined)
inactive: growth inhibition [1] -10.4% | growth inhibition [2] 2.51% | viability increase [3] 0.49% | viability [4] 103% | viability [5] 88.6% | inhibition [6] 1.46% | RAM network inhibition [7] 0.25%

Cc1cc(C)cc(N(CC(=O)N2CCN(c3ccccc3)CC2)S(=O)(=O)c2c(C)noc2C)c1
inactive: growth inhibition [1] -14.4% | growth inhibition [2] -10.2% | viability increase [3] -3.46% | viability [4] 62.6% | viability [5] 67.5% | inhibition [6] 0.57% | RAM network inhibition [7] 6.09%

COc1ccc(NC(=O)CSc2nnc(Cn3c(=O)sc4ccccc43)n2C)cc1
inactive: growth inhibition [1] -3.85% | growth inhibition [2] 7.49% | viability increase [3] -4.99% | viability [4] 111% | viability [5] 98.4% | inhibition [6] 2.43% | RAM network inhibition [7] 1.51%

Cc1ccc2cc(CCNC(=O)CC(C)C)c(=O)[nH]c2c1
inactive: growth inhibition [1] -7.75% | growth inhibition [2] -0.53% | viability increase [3] 0.14% | viability [4] 105% | viability [5] 103% | inhibition [6] 1.69% | RAM network inhibition [7] 3.87%

Brc1ccc(-c2nnc3sc(CNCc4ccc5c(c4)OCO5)cn23)cc1
inactive: growth inhibition [1] 5.46% | growth inhibition [2] 20.8% | viability increase [3] -0.67% | viability [4] 99.6% | viability [5] 99.8% | inhibition [6] 1.17% | RAM network inhibition [7] 1.64%

N#Cc1c2n(c3c(-c4ccccc4)ncnc13)CCC2
inactive: growth inhibition [1] -12.9% | growth inhibition [2] -11.2% | viability increase [3] -2.25% | viability [4] 104% | viability [5] 98.7% | inhibition [6] 2.73% | RAM network inhibition [7] 3.93%

COC(=O)C1C(O)=C(C(C)=N)C(=O)CC1(C)C (centres undefined)
inactive: growth inhibition [1] -3.89% | growth inhibition [2] 2.82% | viability increase [3] -0.83% | viability [4] 98.1% | viability [5] 90.8% | inhibition [6] -0.755% | RAM network inhibition [7] 1.67%

COc1ccc(C(=O)NCC(c2cccnc2)N2CCN(c3ccccc3OC)CC2)cc1OC (centres undefined)
inactive: growth inhibition [1] -7.95% | growth inhibition [2] -2.41% | viability increase [3] -3.05% | viability [4] 89.4% | viability [5] 91% | inhibition [6] 1.16% | RAM network inhibition [7] 2.21%

O=C(Nc1nc2c(s1)CCCC2)c1ccc(Br)o1
inactive: growth inhibition [1] 6.52% | growth inhibition [2] -10.8% | viability increase [3] -4.11% | viability [4] 62.4% | viability [5] 64.6% | inhibition [6] 1.8% | RAM network inhibition [7] 4.86%

COc1ccc(N2CCN(C(=O)C3CCCN(S(=O)(=O)c4cccc5cccnc45)C3)CC2)cc1 (centres undefined)
inactive: growth inhibition [1] 7.46% | growth inhibition [2] -2.35% | viability increase [3] -3.75% | viability [4] 69.6% | viability [5] 68.2% | inhibition [6] 0.045% | RAM network inhibition [7] 2.71%

Cn1cccc1Cc1nnc(SCC(=O)NCCc2ccccc2)n1-c1ccc(F)cc1
inactive: growth inhibition [1] -6.41% | growth inhibition [2] 5.7% | viability increase [3] -2.38% | viability [4] 93.7% | viability [5] 93.3% | inhibition [6] 2.35% | RAM network inhibition [7] 5.42%
